The nature of assay [1]: Vasorelaxant activity against U46619-induced contraction in bovine coronary artery ring treated after U46619 challenge. The assay is classed as functional, tissue-based. Particulars: Bos taurus. Summed up: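 Bioassay run 3-5 times (n = 3-5); reported values are means, ±10% SD.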
A short description of assay [2]: Vasorelaxant activity against U46619-induced contraction in bovine coronary artery ring at 10 uM treated after U46619 challenge. The assay is classed as functional, Bos taurus. Also on record: scale not given: the % may be the effect or the level left.
Assay [3] addresses T1, Bifunctional epoxide hydrolase 2 (Homo sapiens, UniProt P34913).
T1 sequence (P34913 whole entry): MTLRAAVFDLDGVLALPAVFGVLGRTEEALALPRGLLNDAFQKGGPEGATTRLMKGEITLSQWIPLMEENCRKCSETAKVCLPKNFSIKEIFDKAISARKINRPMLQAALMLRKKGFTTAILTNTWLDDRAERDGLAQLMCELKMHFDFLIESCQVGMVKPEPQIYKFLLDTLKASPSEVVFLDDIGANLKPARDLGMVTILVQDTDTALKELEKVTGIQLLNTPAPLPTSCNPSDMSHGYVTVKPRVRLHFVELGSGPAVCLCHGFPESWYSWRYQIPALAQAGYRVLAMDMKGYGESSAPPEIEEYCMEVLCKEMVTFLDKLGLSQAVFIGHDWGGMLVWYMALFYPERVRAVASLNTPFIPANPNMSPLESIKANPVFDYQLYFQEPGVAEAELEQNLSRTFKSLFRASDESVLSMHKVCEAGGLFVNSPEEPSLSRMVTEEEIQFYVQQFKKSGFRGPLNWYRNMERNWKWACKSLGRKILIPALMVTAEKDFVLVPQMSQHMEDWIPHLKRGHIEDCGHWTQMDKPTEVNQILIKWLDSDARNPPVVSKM
Kind of assay: Inhibition of human recombinant soluble epoxide hydrolase expressed in baculovirus system assessed as appearance of 6-methoxynaphthaldehyde product by fluorescent-based assay.

Assay [4] is described as follows: Vasorelaxant activity against U46619-induced contraction in bovine coronary artery ring at 10 uM treated after U46619 challenge. Also on record: scale not given: the % may be the effect or the level left.

Some results are limits rather than exact numbers.

Turning to `CCCCCCN(C)C(=O)CCCC/C=C\CCCCCCC(=O)O`, in assay [1] (read-out: EC50), the EC50 is above 10 µM. The Activity in assay [2] was found to be 12%. Moreover, in assay [3], the IC50 (in general, the point on the concentration scale where inhibition reaches its midpoint) amounted to 13.9 µM.
Consider `CCCCCN(C)C(=O)N(C)CCCC/C=C\CCCCCCC(=O)O`, for which the EC50 in assay [1] (read-out: EC50) was found to be 3.2 µM. The Activity in assay [2] was 83%. In addition, the IC50 in assay [3] turned out to be 8.48 µM.
The corresponding values for `CCCCCCC(=O)NCCCCCCCC#CCCCC(=O)O` are 5.7 µM, 69% and 0.272 µM.
The corresponding values for `CCCCCNC(=S)NCCCC/C=C\CCCCCCC(=O)O` are 1.5 µM, 99% and 0.77 µM.
The corresponding values for `CCCCCNC(=O)NCCCCC#CCCCCCCC(=O)O` are 3.1 µM, 62% and 0.043 µM.
As to `CCCCCNC(=O)NCCCCCCC/C=C\CCCC(=O)O`, in assay [1] (read-out: EC50), the EC50 was 5.6 µM. In assay [2], this compound registered an Activity of 66%. In addition, the IC50 in assay [3] is 0.793 µM.
The matching figures for `CCCCCNC(=O)NCCCC/C=C\CCC(=O)O`: above 10 µM, 16% and 1.36 µM.
The corresponding values for `CCCCCNC(=O)NCCCCC#CCCC(=O)O` are above 10 µM, 46% and 8.11 µM.
The corresponding values for `CCCCN(C)C(=O)C(=O)N(C)CCCC/C=C\CCCCCCC(=O)O` are 4.4 µM, 70% and 17.6 µM.
On to `CCCCNC(=O)NCCCCC/C=C\CCCCCCC(=O)OC`, for which, in assay [1] (read-out: EC50), the EC50 was 4.6 µM. Further, the Activity in assay [2] was 84%. In assay [3], the IC50 is 0.152 µM.
The corresponding values for `CCCCCNC(=O)NCCCC/C=C\CCCCCCC(=O)O` are 7.5 µM, 63% and 0.046 µM.
The matching figures for `CCCCCNC(=O)OCCCC/C=C\CCCCCCC(=O)O`: 9.3 µM, 53% and 3.48 µM.
The corresponding values for `CCCCCc1ccc(CCCC/C=C\CCCCCCC(=O)O)o1` are above 10 µM, 11% and 7.15 µM.
As for `CCCCCC1CN=C(CCCC/C=C\CCCCCCC(=O)OC)O1` (stereo unspecified), the EC50 in assay [1] (read-out: EC50) was above 10 µM. The compound also yielded an Activity in assay [2] of 33%. Also, the IC50 in assay [3] was determined as 0.688 µM.
The corresponding values for `CCCCNC(=O)C(=O)NCCCC/C=C\CCCCCCC(=O)O` are 1.7 µM, 89% and 58.7 µM.
The matching figures for `CCCCCCC(=O)N(C)CCCC/C=C\CCCCCCC(=O)O`: 4.3 µM, 64.5% and 11.2 µM.
The corresponding values for `CCCCCNC(=O)NCCCC/C=C/CCCCCCC(=O)O` are above 10 µM, 29% and 0.0485 µM.
Turning to `CCCCCCC(=O)N(CCCC/C=C\CCCCCCC(=O)O)C(C)C`, in assay [1] (read-out: EC50), the EC50 was determined as 1.7 µM. In assay [2], this compound returned an Activity of 100%. In addition, the IC50 in assay [3] was determined as 19 µM.
On to `CCCCCCNC(=O)NCCC/C=C\CCCCCCC(=O)O`, for which the EC50 in assay [1] (read-out: EC50) stood at 3.5 µM. The same compound registered an Activity in assay [2] of 86%. Also, the IC50 in assay [3] was found to be 0.016 µM.
In the case of `CCNC(=O)NCCCC/C=C\CCCCCCCCCC(=O)O`, the EC50 in assay [1] (read-out: EC50) is above 10 µM. In assay [2], the Activity was determined as 50%. For the same compound, the IC50 in assay [3] came to 2.6 µM.
The corresponding values for `CCCCCNC(=O)NOCCC/C=C\CCCCCCC(=O)O` are 3.7 µM, 87% and 1.37 µM.
The corresponding values for `CCCCCCC(=O)NCCCC/C=C\CCCCCCC(=O)O` are 6.1 µM, 64.5% and 0.079 µM.
The matching figures for `CCCCCCNC(=O)CCCC/C=C\CCCCCCC(=O)O`: 4.9 µM, 74% and 0.066 µM.
`CCCCCNC(=O)N(C)CCCC/C=C\CCCCCCC(=O)O`: the EC50 in assay [1] (read-out: EC50) turned out to be 7.6 µM. Moreover, the Activity in assay [2] is 59%. Besides, in assay [3], the half-maximal inhibitory concentration (IC50) stood at 0.0715 µM.
Regarding `CCCCCc1cn(CCCC/C=C\CCCCCCC(=O)[O-])nn1.[Na+]`, the EC50 in assay [1] (read-out: EC50) is 6.2 µM. Also, the Activity in assay [2] is given as 65%. Besides, the IC50 in assay [3] is 17.8 µM.
For the compound `CCCCCN(C)C(=O)N(C)CCCCCCCC#CCCCC(=O)O`, in assay [1] (read-out: EC50), the EC50 came out at 2.3 µM. In assay [2], this compound displayed an Activity of 77.5%. In assay [3], the IC50 was determined as 11.1 µM.
The corresponding values for `CCCCCN(C)C(=O)NCCCC/C=C\CCCCCCC(=O)O` are 3.2 µM, 88% and 1.45 µM.
The corresponding values for `CCCCCOC(=O)NCCCC/C=C\CCCCCCC(=O)O` are 8.3 µM, 64% and 2.83 µM.
In the case of `CCCCC[C@@H]1O[C@@H]1C/C=C\C/C=C\C/C=C\CCCC(=O)O` (relative stereo), the Activity in assay [4] came out at 85%. In addition, in assay [1] (read-out: ED50 (the source's name)), the EC50 stood at 2.2 µM.

For the origin of these results see ChEMBL document CHEMBL1151961, “14,15-Epoxyeicosa-5,8,11-trienoic acid (14,15-EET) surrogates containing epoxide bioisosteres: influence upon vascular relaxation and soluble epoxide hydrolase inhibition” (J Med Chem, 2009).
